Results on eight compounds are retold here after ChEMBL document CHEMBL1687923, “Discovery of N-hydroxyindole-based inhibitors of human lactate dehydrogenase isoform A (LDH-A) as starvation agents against cancer cells” (J Med Chem, 2011).

Each structure is given as a SMILES string. Activity calls are given as the source filed them. The calls are words filed in the database; no cut-off is given here.

Assay [1] has as its target T1, L-lactate dehydrogenase A chain (Homo sapiens, UniProt P00338). As to the kind of experiment: Inhibition of human LDH-A using pyruvate as substrate and NADH as cofactor at 125 uM after 5 mins by calorimetric assay relative to control.
Assay [2] addresses L-lactate dehydrogenase B chain (Homo sapiens) (UniProt P07195). As to the kind of experiment: Inhibition of human LDH-B using pyruvate as substrate and NADH as cofactor at 125 uM after 5 mins by calorimetric assay relative to control. The method in brief: (§1)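 Purified human LDH1 (LDH-B4), run as for LDH-A but only under pyruvate saturation (2 mM sodium pyruvate) with 25 µM NADH. Test compound at 125 µM, 37 °C, phosphate buffer. Activity is the A340 decrease from NADH consumption, read every 30 s for 5 min. Percent inhibition is relative to control, as mean ± SD of two or more independent experiments. Detection limit is 3%.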

In the next assay the test system is ADDP cell line. The assay can be described thus: Induction of apoptosis in human ADDP cells assessed as appearance of sub-G1 cell subpopulation at compound IC50 after 24 hrs by flow cytometry. The class given is functional, cell-based. The method in brief: (§2)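 Cells are trypsinized, pelleted and stained with cold propidium iodide buffer for 30 min on ice. DNA content is measured by flow cytometry (10 000 cells/sample) to give G0/G1, S and G2/M fractions and the sub-G1 population. Results are mean ± SE of three experiments, analyzed by t-test or ANOVA.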

Another assay deals with ADDP. As to the kind of experiment: Effect on cell cycle distribution in human ADDP cells assessed as DNA content after 24 hrs by flow cytometry. The class given is functional, cell-based. Summed up: as §2
(In general: Flow cytometry measures light scatter and fluorescence of single cells or particles in a stream.)

Assay [3] concerns HeLa. As to the kind of experiment: Reduction in lactate production in perfused human HeLa cells at < 400 uM after 12 hrs by NMR spectroscopy using D-[1,6-13C2]glucose as substrate. The class given is functional, cell-based. Summed up:
(§3)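 HeLa cells are grown in RPMI-1640 with 10% FBS to 80% confluency, then washed for 15 min in glucose-free DMEM. Medium is replaced with DMEM containing 10 mM D-[1,6-13C2]glucose. Compound is added from 100× DMSO stocks (1% DMSO final), with vehicle controls, at 37 °C under normoxia. Medium is sampled at 6 and 12 h. 13C NMR gives the lactate-C3 (20.28 ppm) to glucose-C6 (60.95 ppm) peak-area ratio.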

Assay [4] deals with NCI-H630. The assay can be described thus: Induction of apoptosis in human NCI-H630 cells assessed as appearance of sub-G1 cell subpopulation at compound IC50 after 24 hrs by flow cytometry. In kind it is functional, cell-based. Summed up:
as §2

Assay [5] deals with NCI-H630. The assay can be described thus: Cytotoxicity against human NCI-H630 cells after 48 hrs by sulforhodamine B assay. In kind it is functional, cell-based. Particulars: NCI-H630, 48 h. Summed up:
(§4)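 Cells grown in RPMI 1640 with 10% FCS, 2 mM glutamine and penicillin/streptomycin, at 37 °C in 5% CO2 under normoxia. Compounds (10 mM DMSO stocks) are added on day 1 after plating at 1–100 µM, in triplicate, for 48 h. DMSO 0.25% v/v serves as control. Cells are TCA-fixed, stained with SRB and read at 492 nm. Growth is calculated relative to T0 and control. IC50 reported as mean ± SD from at least two experiments.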
Background: Sulforhodamine B stains cellular protein and so reports cell mass.

Assay [6] relates to HeLa. The assay can be described thus: Reduction in lactate production in perfused human HeLa cells assessed as lactate to glucose ratio at 500 uM after 12 hrs by NMR spectroscopy using D-[1,6-13C2]glucose as substrate relative to control. In kind it is functional. The method in brief:
as §3

A short description of assay [7]: Cytotoxicity against human ADDP cells after 48 hrs by sulforhodamine B assay. The class given is functional, cell-based. Summed up:
as §4

The nature of assay [8]: Cytotoxicity against human LPc067 cells after 48 hrs by sulforhodamine B assay. The class given is functional, cell-based. The note with it: LPc067, 48 h. The method in brief: as §4
The next assay concerns NCI-H2052. The assay can be described thus: Cytotoxicity against human NCI-H2052 cells after 48 hrs by sulforhodamine B assay. The class given is functional, cell-based. The note with it: NCI-H2052, 48 h. The method in brief: as §4
The next assay has as its system HS27. The assay can be described thus: Cytotoxicity against immortalized human HS27 cells after 48 hrs by sulforhodamine B assay. Particulars: HS27, 48 h. In kind it is functional, cell-based. The method in brief:
as §4

Assay [9] can be described thus: Cytotoxicity against human LPc006 cells grown in hypoxic condition after 48 hrs by sulforhodamine B assay relative to normoxygenated cells. The class given is functional, cell-based. The note with it: LPc006, 48 h. Summed up: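 LPC006 primary pancreatic cancer cells are treated with compounds at 1–100 µM for 48 h under hypoxia (1% O2, 5% CO2, 94% N2, 37 °C). Read-out is the SRB assay at 492 nm with growth calculated relative to T0 and control. IC50 is the mean ± SE of three independent experiments and is compared with normoxic cells by Student's t-test.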

A short description of assay [10]: Cytotoxicity against human LPc028 cells after 48 hrs by sulforhodamine B assay. The class given is functional, cell-based. The note with it: LPc028, 48 h. The method in brief: as §4
In assay [11] the test system is NCI-H630. As to the kind of experiment: Effect on cell cycle distribution in human NCI-H630 cells assessed as DNA content after 24 hrs by flow cytometry. The class given is functional, cell-based. Summed up:
as §2

The target in assay [12] is L-lactate dehydrogenase B chain (Homo sapiens) (UniProt P07195). The assay can be described thus: Inhibition of human LDH-B using saturating concentration of pyruvate and NADH as cofactor after 5 mins by calorimetric assay relative to control. Summed up:
as §1

A further assay has as its system MSTO-211H. As to the kind of experiment: Cytotoxicity against human MSTO-211H cells after 48 hrs by sulforhodamine B assay. In kind it is functional, cell-based. The method in brief: as §4
The target in assay [13] is T1, L-lactate dehydrogenase A chain. The assay can be described thus: Competitive inhibition of human LDH-A using pyruvate as substrate after 5 mins by calorimetric assay relative to control. Summed up:
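Ki values from Lineweaver-Burk double-reciprocal plots. Enzyme is purified human LDH5 (LDH-A4), 0.005 units, in 100 mM sodium phosphate pH 7.4 at 37 °C. NADH is held saturating at 200 µM while sodium pyruvate is varied from 25 µM to 1 mM. Inhibitor is at 25–100 µM. A340 decrease is read every 30 s for 5 min, in triplicate.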

Assay [14] in a line: Cytotoxicity against human LPc006 cells after 48 hrs by sulforhodamine B assay. The class given is functional, cell-based. Particulars: LPc006, 48 h. Summed up: as §4
Assay [15] can be described thus: Cytotoxicity against immortalized human HPNE cells expressing human TERT after 48 hrs by sulforhodamine B assay. The class given is functional, cell-based. The method in brief: as §4
The test system of another assay is A2780. The assay can be described thus: Cytotoxicity against human A2780 cells after 48 hrs by sulforhodamine B assay. In kind it is functional, cell-based. The note with it: A2780, 48 h. The method in brief: as §4
Assay [16] has as its target T1, L-lactate dehydrogenase A chain. The assay can be described thus: Competitive inhibition of human LDH-A using NADH as substrate after 5 mins by calorimetric assay relative to control. The method in brief:
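Ki values from Lineweaver-Burk double-reciprocal plots. Enzyme is purified human LDH5 (LDH-A4), 0.005 units, in 100 mM sodium phosphate pH 7.4 at 37 °C. Pyruvate is held saturating at 2 mM while NADH is varied from 12.5 to 150 µM. Inhibitor is at 25–100 µM. NADH oxidation is read as A340 every 30 s for 5 min, in triplicate.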

The test system of a further assay is NCI-H2452. As to the kind of experiment: Cytotoxicity against human NCI-H2452 cells after 48 hrs by sulforhodamine B assay. The class given is functional, cell-based. The note with it: NCI-H2452, 48 h. The method in brief:
as §4

The next assay relates to NCI-H28. The assay can be described thus: Cytotoxicity against human NCI-H28 cells after 48 hrs by sulforhodamine B assay. Particulars: NCI-H28, 48 h. The class given is functional, cell-based. The method in brief: as §4
Assay [17] concerns HeLa. The assay can be described thus: Reduction in lactate production in perfused human HeLa cells at 400 uM after 12 hrs by NMR spectroscopy using D-[1,6-13C2]glucose as substrate. Also on record: scale not given: the % may be the effect or the level left. The class given is functional. The method in brief:
as §3

Sequence of L-lactate dehydrogenase B chain (Homo sapiens) (P07195 2-334 limits assumed): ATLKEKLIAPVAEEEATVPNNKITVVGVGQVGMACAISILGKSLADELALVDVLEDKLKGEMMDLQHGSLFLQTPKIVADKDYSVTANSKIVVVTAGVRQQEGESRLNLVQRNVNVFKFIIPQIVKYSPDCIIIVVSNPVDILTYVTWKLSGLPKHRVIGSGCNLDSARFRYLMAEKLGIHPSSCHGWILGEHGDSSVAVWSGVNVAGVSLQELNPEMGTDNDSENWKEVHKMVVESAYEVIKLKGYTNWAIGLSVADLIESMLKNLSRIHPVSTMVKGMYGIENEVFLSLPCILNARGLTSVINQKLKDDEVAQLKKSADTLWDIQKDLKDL

`O=C(O)c1cc2ccc(-c3nn[nH]n3)cc2n1O` displayed an inhibition in assay [1] of 11%.

With `COn1c(C(=O)O)cc2ccc(-c3ccccc3)cc21`, the inhibition result in assay [1] and in assay [2] was “inactive” throughout.

`O=C(O)c1cc2c(Br)cccc2n1O` showed an inhibition in assay [1] of 32%.

For the compound `COC(=O)c1cc2ccc(-c3ccccc3)cc2n1O`, the inhibition in assay [1] amounted to 4%; in assay [2], 8%.

Turning to `O=C(O)c1cc2cc(-c3ccccc3)ccc2[nH]1`, the inhibition result in assay [1] and in assay [2] was “Active” throughout.

For `O=C(O)c1cc2c(C(F)(F)F)cc(-c3ccccc3)cc2n1O`, the outcome in the assay on ADDP cell line and in the assay on NCI-H630 [4] was Active. The results for the Activity entry in the assay on ADDP, with NCI-H630 [11] and in the assay on HeLa [17] were “Dose-dependent effect”, “Dose-dependent effect” and 20%, respectively. For the same compound, the result in the assay with HeLa [3] was inactive. The IC50 in the assay on NCI-H630 [5] is 31.5 µM; in assay [7], 17 µM; in assay [8], 13.5 µM; with NCI-H2052, 73.2 µM; in the assay with HS27, greater than 100 µM; in assay [9] it was 0.9 µM. Further, the IC50 in assay [10] is 41.2 µM; in the assay with MSTO-211H it was 10.6 µM; in assay [14], 16.3 µM; in assay [15], greater than 100 µM; in the assay on A2780 it was 10.8 µM; with NCI-H2452, 90.2 µM. For the same compound, the IC50 with NCI-H28 was found to be 11.4 µM. Further, the Ratio in the assay on HeLa [6] is less than 0.01. Further, the inhibition in [12] is 11%; in [1], 87%; in [2], 11%. In addition, the Ki in [13] came out at 4.7 µM; in [16], 8.9 µM.

As for `O=C(O)c1cc2cc(-c3ccccc3)ccc2n1O`, the outcome in the assay on ADDP cell line and with NCI-H630 [4] was Active. In addition, the Activity entry in the assay on ADDP and with NCI-H630 [11] was “Dose-dependent effect” each time. In addition, the IC50 is 17.7 µM in the assay on NCI-H630 [5]; 14.6 µM in [7]; 20.9 µM in assay [8]; 62.4 µM in the assay with NCI-H2052; greater than 100 µM with HS27; 0.1 µM in assay [9]. Moreover, the 50% inhibitory concentration (IC50) is 48.8 µM in assay [10]; 2.5 µM in the assay on MSTO-211H; 14.3 µM in assay [14]; greater than 100 µM in assay [15]; 13.7 µM with A2780; 45.3 µM with NCI-H2452. For the same compound, 5.8 µM corresponded to half-maximal inhibition in the assay with NCI-H28 (IC50). The inhibition in assay [12] was less than 3%; in assay [1], 99%. For the same compound, the Ki in [13] came out at 15.7 µM; in assay [16], 10.4 µM.

On to `O=C(O)c1cc2ccc(-c3ccccc3)cc2n1O`, for which the result in the assay with ADDP cell line and in the assay with NCI-H630 [4] was Active. Further, the Activity result in the assay with ADDP and in the assay on NCI-H630 [11] was “Dose-dependent effect” in each case. Besides, the IC50 was 15.1 µM in the assay on NCI-H630 [5]; 16.3 µM in assay [7]; 18.2 µM in assay [8]; 50.5 µM in the assay on NCI-H2052; greater than 100 µM in the assay on HS27; 0.36 µM in [9]. Moreover, the IC50 in [10] was 32.3 µM; in the assay with MSTO-211H, 2.4 µM; in assay [14] it was 15.7 µM; in assay [15], greater than 100 µM; in the assay with A2780 it was 10.1 µM; with NCI-H2452 it was 21.3 µM. The same compound showed an IC50 with NCI-H28 of 7.8 µM. Besides, the Ratio in the assay on HeLa [6] stood at 0.12. Further, the inhibition in assay [12] is less than 3%; in assay [1], 84%. The Ki in assay [13] was 35.4 µM; in assay [16], 19.8 µM.

Broadly, the inhibition is how much of the control response was suppressed. One may read the IC50 as the point on the concentration scale where inhibition reaches its midpoint. By Ki is commonly meant the equilibrium dissociation constant of an inhibitor or competing ligand from its target.
